From ChEMBL document CHEMBL1153956, “Synthesis of protein tyrosine phosphatase 1B inhibitors: model validation and docking studies” (Bioorg Med Chem Lett, 2009)

Legend:
[1] = molecular target: T1, Tyrosine-protein phosphatase non-receptor type 1 (Homo sapiens) (UniProt P18031); assay: Inhibition of PTP1B at 100 uM
T1 sequence (whole entry): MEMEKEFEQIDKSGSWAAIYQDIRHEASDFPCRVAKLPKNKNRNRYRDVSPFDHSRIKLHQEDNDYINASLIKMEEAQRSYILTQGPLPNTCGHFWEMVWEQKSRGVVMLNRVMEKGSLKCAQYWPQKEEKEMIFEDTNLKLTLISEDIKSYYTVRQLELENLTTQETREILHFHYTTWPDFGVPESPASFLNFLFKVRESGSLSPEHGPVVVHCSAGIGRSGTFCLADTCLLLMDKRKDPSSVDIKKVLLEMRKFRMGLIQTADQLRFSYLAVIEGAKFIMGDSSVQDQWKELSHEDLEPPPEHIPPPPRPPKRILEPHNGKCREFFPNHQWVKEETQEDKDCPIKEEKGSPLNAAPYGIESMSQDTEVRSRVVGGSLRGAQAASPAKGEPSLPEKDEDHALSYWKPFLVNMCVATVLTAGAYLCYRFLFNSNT
Outline: (§1)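 PTP1B was pre-incubated with test compound for 10 min in the reaction system, at graded doses for IC50 or at a single fixed concentration for percent inhibition. Residual activity was measured by the Goldstein method with 10 mM PNPP in 50 mM HEPES pH 7.0 containing 1 mM EDTA and DTT. Peroxovanadate served as control. The reaction was stopped with 0.1 N NaOH and read at 410 nm. p-Nitrophenolate was quantified using ε = 1.78 × 10⁴ M⁻¹ cm⁻¹.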

[2] = molecular target: T2, Tyrosine-protein phosphatase non-receptor type 1 (Homo sapiens, UniProt P18031); assay: Inhibition of PTP1B; outline: as §1
T2 sequence (P18031 whole entry): T1 sequence (whole entry)

Rattus norvegicus [3] = assay: Antidiabetic activity in sucrose loaded Sprague-Dawley rat model assessed as reduction in blood glucose level at 100 mg/kg; assay type: functional; design: scale not given: the % may be the effect or the level left
Rattus norvegicus [4] = assay: Antidiabetic activity in streptozotocin-induced diabetic Sprague-Dawley rat model assessed as reduction in blood glucose level at 100 mg/kg; assay type: functional; design: scale not given: the % may be the effect or the level left
Outline: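 Streptozotocin-induced diabetic rats received compound, vehicle or metformin as reference standard. Blood glucose was monitored before dosing and up to 24 h after administration. Activity is expressed as percent sugar-lowering effect.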

inhibition [1] | IC50 [2] | SMILES | Activity (Rattus norvegicus [3]) | Activity (Rattus norvegicus [4])
62.5% | 87 µM | COc1ccc(CCNC(=O)Cc2ccccc2[N+](=O)[O-])cc1 | 19.8% | 17.5%
 |  | CN(C)C(=N)NC(=N)N [METFORMIN] | 27.2% | 23.9%
68.2% | 71 µM | COc1ccc(CCNC(=O)COc2ccccc2)cc1 | 24.6% | 20.6%
76.9% | 69 µM | COc1ccc(CCNC(=O)Cc2cccc3ccccc23)cc1 | 25.1% | 24.1%
